Test results: ChEMBL document CHEMBL4732210, “Discovery of new phenyl sulfonyl-pyrimidine carboxylate derivatives as the potential multi-target drugs with effective anti-Alzheimer's action: Design, synthesis, crystal structure and in-vitro biological evaluation” (Eur J Med Chem, 2021)
Active and inactive are the calls of the source. No cut-off for these calls is given here.

How the values were obtained:
[1] = organism: Homo sapiens; experiment: Selectivity index, ratio of IC50 for BuChE in human serum to IC50 for AChE in human erythrocytes measured by DTNB reagent based Ellman's method; format: cell-based
[2] = target: Amyloid-beta precursor protein (Homo sapiens) (UniProt P05067); experiment: Inhibition of self-induced amyloid beta (1 to 42) (unknown origin) aggregation assessed as reduced particle size at 10 uM measured after 48 hrs by Dynamic light scattering analysis
Method in brief: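 Aβ1-42 stock (100 μM) in PBS pH 7.4, […], incubated with compound (10 μM) in the dark at 37 °C for 48 h. Particle size distribution then measured by dynamic light scattering.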

[3] = target: Acetylcholinesterase (Homo sapiens) (UniProt P22303); experiment: Inhibition of AChE in human erythrocytes assessed as inhibition of AChE-induced amyloid beta(1 to 42) aggregation at Abeta42:compound concentration ratio of 10:20 measured after 48 hrs by thioflavin-T assay; format: cell-based; conditions: Erythrocyte
Method in brief: (§1)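 Aβ1-42 (stock in 1% ammonium hydroxide; final 10 μM) plus human erythrocyte AChE. Incubated 48 h at 37 °C with or without compound (5, 10, 20 μM; DMSO stock diluted in PBS pH 7.4). Then diluted in 50 mM glycine-NaOH pH 8.0 containing 5 μM thioflavin T. Fluorescence normalised to control; three separate experiments.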

[4] = target: Acetylcholinesterase (Homo sapiens) (UniProt P22303); experiment: Non-competitive inhibition of AChE in human erythrocytes assessed as ratio of Vmax to Km at 100 nM measured at 2 mins interval for 10 mins by Lineweaver-Burk plot analysis; format: cell-based; conditions: Erythrocyte
Method in brief: (§2)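 Human AChE kinetics in the Ellman DTNB assay. Inhibitor at 25, 50 and 100 nM, each with six ATCI concentrations, against an inhibitor-free series. Activity read every 2 min over 10 min. Km and Vmax from Michaelis–Menten non-linear regression; mechanism from Lineweaver–Burk plots; Ki from Dixon plot over four inhibitor concentrations and from slope/intercept replots. Triplicate.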

[5] = target: Acetylcholinesterase (Homo sapiens) (UniProt P22303); experiment: Inhibition of AChE in human erythrocytes assessed as inhibition of AChE-induced amyloid beta (1 to 42) aggregation by measuring reduced particle size at 10 uM measured after 48 hrs by Dynamic light scattering analysis; format: cell-based; conditions: Erythrocyte
Method in brief: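 Aβ1-42 with AChE (10 unit/mL) incubated with compound at 10 μM in PBS pH 7.4, in the dark for 48 h at 37 °C. Particle size distribution then measured by dynamic light scattering.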

[6] = target: Acetylcholinesterase (Homo sapiens) (UniProt P22303); experiment: Non-competitive inhibition of AChE in human erythrocytes assessed as ratio of Vmax to Km at 25 nM measured at 2 mins interval for 10 mins by Lineweaver-Burk plot analysis; format: cell-based; conditions: Erythrocyte; method in brief: as §2
[7] = target: Acetylcholinesterase (Homo sapiens) (UniProt P22303); experiment: Inhibition of AChE in human erythrocytes assessed as inhibition of AChE-induced amyloid beta(1 to 42) aggregation at Abeta42:compound concentration ratio of 10:10 measured after 48 hrs by thioflavin-T assay; format: cell-based; conditions: Erythrocyte; method in brief: as §1
[8] = target: Acetylcholinesterase (Homo sapiens) (UniProt P22303); experiment: Non-competitive inhibition of AChE in human erythrocytes assessed as ratio of Vmax to Km at 50 nM measured at 2 mins interval for 10 mins by Lineweaver-Burk plot analysis; format: cell-based; conditions: Erythrocyte; method in brief: as §2
[9] = target: Amyloid-beta precursor protein (Homo sapiens) (UniProt P05067); experiment: Inhibition of amyloid beta (1 to 42) (unknown origin) aggregation at 22 uM measured after 24 hrs by Transmission electron microscopy method
Method in brief: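 Aβ1-42 (44 μM) co-incubated with compound (22 μM) at 37 °C for 24 h. 10 μL aliquots placed on carbon-coated copper grids, stained with 1% uranyl acetate, blotted and dried 15 min at room temperature. Fibril morphology imaged by […]TEM. Controls were Aβ1-42 alone at 37 °C for 24 h and Aβ1-42 alone at 0 h.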

[10] = target: Acetylcholinesterase (Homo sapiens) (UniProt P22303); experiment: Non-competitive inhibition of AChE in human erythrocytes assessed as decrease in Vmax with constant Km measured at 2 mins interval for 10 mins by Lineweaver-Burk plot analysis; format: cell-based; conditions: Erythrocyte; method in brief: as §2
[11] = test system: MC65; experiment: Neuroprotective activity in human MC65 cells cultured in TC-deficient medium assessed as inhibition of TC-deficiency induced oxidative stress by measuring increase in cell viability at 1 to 80 uM measured after 12 hrs by MTT assay; format: functional, cell-based; conditions: dose 1-80 µM
Method in brief: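 MC65 cells grown in MEM, PBS-washed and resuspended in MEM, then seeded at 5×10⁴ cells/well with or without TC. Compounds (80–1 μM) added to TC-free wells and incubated 12 h at 37 °C. MTT (5 mg/ml) added for a further 4 h; formazan dissolved in DMSO:H₂O 1:1 and read at 570 nm. Viability expressed as % of +TC control. Triplicate wells, three runs.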

Sequence of Acetylcholinesterase (Homo sapiens) (P22303 whole entry): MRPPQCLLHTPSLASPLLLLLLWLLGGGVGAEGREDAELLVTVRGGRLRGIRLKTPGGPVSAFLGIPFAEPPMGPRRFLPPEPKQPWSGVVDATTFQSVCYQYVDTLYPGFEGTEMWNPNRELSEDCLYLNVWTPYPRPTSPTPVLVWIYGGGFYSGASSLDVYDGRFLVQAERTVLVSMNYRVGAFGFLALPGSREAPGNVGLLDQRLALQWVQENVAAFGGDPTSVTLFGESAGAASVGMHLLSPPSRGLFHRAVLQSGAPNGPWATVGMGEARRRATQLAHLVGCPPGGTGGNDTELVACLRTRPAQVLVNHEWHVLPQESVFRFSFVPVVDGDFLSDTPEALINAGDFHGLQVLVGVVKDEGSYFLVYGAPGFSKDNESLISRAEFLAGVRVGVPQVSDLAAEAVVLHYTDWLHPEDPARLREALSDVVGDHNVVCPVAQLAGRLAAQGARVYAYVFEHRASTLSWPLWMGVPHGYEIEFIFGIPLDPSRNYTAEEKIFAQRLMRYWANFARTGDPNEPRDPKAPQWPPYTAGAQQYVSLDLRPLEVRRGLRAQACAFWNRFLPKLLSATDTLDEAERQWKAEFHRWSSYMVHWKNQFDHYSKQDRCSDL
Sequence of Amyloid-beta precursor protein (Homo sapiens) (P05067 whole entry): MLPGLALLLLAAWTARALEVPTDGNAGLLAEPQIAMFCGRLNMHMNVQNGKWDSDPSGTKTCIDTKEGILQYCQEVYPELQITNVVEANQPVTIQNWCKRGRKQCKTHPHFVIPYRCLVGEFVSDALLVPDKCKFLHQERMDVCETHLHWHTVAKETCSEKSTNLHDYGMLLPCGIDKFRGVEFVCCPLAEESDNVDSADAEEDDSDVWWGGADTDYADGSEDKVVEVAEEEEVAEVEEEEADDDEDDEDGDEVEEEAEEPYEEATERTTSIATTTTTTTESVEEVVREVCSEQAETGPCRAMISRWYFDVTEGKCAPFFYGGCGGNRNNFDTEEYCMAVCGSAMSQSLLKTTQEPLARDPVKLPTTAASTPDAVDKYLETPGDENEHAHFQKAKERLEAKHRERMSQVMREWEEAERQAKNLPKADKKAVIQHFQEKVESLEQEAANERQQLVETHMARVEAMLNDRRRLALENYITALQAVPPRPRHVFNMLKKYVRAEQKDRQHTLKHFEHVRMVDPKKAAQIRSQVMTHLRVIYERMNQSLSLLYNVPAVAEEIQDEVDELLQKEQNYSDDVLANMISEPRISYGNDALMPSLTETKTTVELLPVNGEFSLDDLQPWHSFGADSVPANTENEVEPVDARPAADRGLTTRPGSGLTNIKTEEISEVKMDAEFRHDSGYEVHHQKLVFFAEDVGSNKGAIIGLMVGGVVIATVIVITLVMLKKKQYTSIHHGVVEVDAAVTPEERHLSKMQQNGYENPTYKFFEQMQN

| SMILES | Ratio IC50 [1] | also measured |
| --- | --- | --- |
| CCOC(=O)c1c(C)nc(N2CCN(S(=O)(=O)c3ccc(NC(C)=O)c(F)c3)CC2)nc1-c1ccccc1 | 0.35 | – |
| CCOC(=O)c1c(C)nc(N2CCN(S(=O)(=O)c3ccc(NC(C)=O)c(OC)c3)CC2)nc1-c1ccc(OC)c(OC)c1 | 0.38 | – |
| CCOC(=O)c1c(C)nc(N2CCN(S(=O)(=O)c3ccc(N)c(F)c3)CC2)nc1-c1ccc(OC)cc1 | 0.64 | – |
| CCOC(=O)c1c(C)nc(N2CCN(S(=O)(=O)c3ccc(NC(C)=O)cc3)CC2)nc1-c1ccccc1 | 0.54 | – |
| CCOC(=O)c1c(C)nc(N2CCN(S(=O)(=O)c3ccc(N)c(OC)c3)CC2)nc1-c1ccc(OC)cc1 | 0.36 | – |
| CCOC(=O)c1c(C)nc(N2CCN(S(=O)(=O)c3ccc(N)c(OC)c3)CC2)nc1-c1ccc(OC)c(OC)c1 | 0.4 | – |
| CCOC(=O)c1c(C)nc(N2CCN(S(=O)(=O)c3ccc(NC(C)=O)c(Cl)c3)CC2)nc1-c1ccc(OC)c(OC)c1 | 0.23 | inhibition [2]: Active; inhibition [3]: 51.3%; Vmax/Km [4]: 0.056; inhibition [5]: Active; Vmax/Km [6]: 0.094; inhibition [7]: 35.5%; Vmax/Km [8]: 0.076; inhibition [9]: Active; inhibition [10]: Active |
| CCOC(=O)c1c(C)nc(N2CCN(S(=O)(=O)c3ccc(N)c(Cl)c3)CC2)nc1-c1ccccc1 | 0.57 | – |
| CCOC(=O)c1c(C)nc(N2CCN(S(=O)(=O)c3ccc(N)c(Cl)c3)CC2)nc1-c1ccc(OC)c(OC)c1 | 0.28 | inhibition [2]: Active; inhibition [3]: 35.3%; inhibition [5]: Active; Activity [11]: Active; inhibition [7]: 22.2%; inhibition [9]: Active |
| CCOC(=O)c1c(C)nc(N2CCN(S(=O)(=O)c3ccc(NC(C)=O)cc3)CC2)nc1-c1ccc(OC)c(OC)c1 | 0.35 | – |
| CCOC(=O)c1c(C)nc(N2CCN(S(=O)(=O)c3ccc(NC(C)=O)cc3)CC2)nc1-c1ccc(OC)cc1 | 0.42 | – |
| CCOC(=O)c1c(C)nc(N2CCN(S(=O)(=O)c3ccc(N)cc3)CC2)nc1-c1ccc(OC)cc1 | 0.33 | – |
| CCOC(=O)c1c(C)nc(N2CCN(S(=O)(=O)c3ccc(NC(C)=O)c(F)c3)CC2)nc1-c1ccc(OC)cc1 | 0.42 | – |
| CCOC(=O)c1c(C)nc(N2CCN(S(=O)(=O)c3ccc(N)c(OC)c3)CC2)nc1-c1ccccc1 | 0.29 | – |
| CCOC(=O)c1c(C)nc(N2CCN(S(=O)(=O)c3ccc(NC(C)=O)c(Cl)c3)CC2)nc1-c1ccc(OC)cc1 | 0.4 | – |
| CCOC(=O)c1c(C)nc(N2CCN(S(=O)(=O)c3ccc(NC(C)=O)c(F)c3)CC2)nc1-c1ccc(OC)c(OC)c1 | 0.41 | – |
| CCOC(=O)c1c(C)nc(N2CCN(S(=O)(=O)c3ccc(N)cc3)CC2)nc1-c1ccc(OC)c(OC)c1 | 0.31 | – |
| CCOC(=O)c1c(C)nc(N2CCN(S(=O)(=O)c3ccc(NC(C)=O)c(OC)c3)CC2)nc1-c1ccccc1 | 0.42 | – |
| CCOC(=O)c1c(C)nc(N2CCN(S(=O)(=O)c3ccc(N)c(F)c3)CC2)nc1-c1ccc(OC)c(OC)c1 | 0.37 | – |
| CCOC(=O)c1c(C)nc(N2CCN(S(=O)(=O)c3ccc(NC(C)=O)c(Cl)c3)CC2)nc1-c1ccccc1 | 0.61 | – |
| CCOC(=O)c1c(C)nc(N2CCN(S(=O)(=O)c3ccc(NC(C)=O)c(OC)c3)CC2)nc1-c1ccc(OC)cc1 | 0.4 | – |
| CCOC(=O)c1c(C)nc(N2CCN(S(=O)(=O)c3ccc(N)c(Cl)c3)CC2)nc1-c1ccc(OC)cc1 | 0.43 | – |
